Screens as filed in PubChem.
Calb biofilm kill – clotrimazole potentiators killing Candida biofilms, primary screen, with clotrimazole, Alamar Blue | 85,000 tested, 0.14% active | inhibition, % at 6 µM | AID 834, 2007 | C. albicans biofilm + clotrimazole;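 active = inhibition above 20%; inactive = inhibition below 20%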;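 note: preformed 24 hr biofilms exposed to compound for 48 hr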
DAT uptake mod – changed hDAT dopamine uptake under cocaine IC80, either direction, primary screen, cocaine antagonist project, cell-based, LLC-PK1 hDAT, [14C]-dopamine uptake, MLSMR; LLC-PK1 hDAT cells, [14C]-dopamine uptake with cocaine IC80; actives deviate in either direction; 110,000 tested, 1.3% active; B-score at 10 µM; AID 449768, 2010; Sodium-dependent dopamine transporter (Homo sapiens), Q01959;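 active = Z score or B-score, a plate-position-corrected score, falls beyond the plate's 99.7% confidence bounds, in either direction; inactive = both scores lie inside the 99.7% bounds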
AP ELISA ortho – alternative complement pathway inhibitors, primary screen, biochemical, ELISA, human serum, orthogonally pooled compounds | LPS-coated ELISA, C3 deposition; tested in compound mixtures | inhibition, % at 5 µM | 62,000 tested, 0.08% active;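 active = inhibition above 30% in each of the two pooled mixtures holding the compound, so the lower value exceeds 30%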
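Assay system: human serum alternative complement pathway, C3 deposition on LPS-coated wells; Dosing: 5 µM per compound in ten-compound mixtures; Detection: Anti-C3 ELISA, OD 450 nm; Buffer or medium: Mg2+-EGTA GVB++ buffer containing human serum at 1:15 dilution; Timing: 1 h at 37 °C; Replication: two different pools per compound.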
MMP-13 inhibitor – human MMP13 inhibitors, primary screen, biochemical, FRET peptide cleavage | 65,000 tested, 0.07% active | MMP-13 fTHP FRET cleavage, Mca fluorescence | Collagenase 3 (Homo sapiens), P45452 | inhibition, % at 4 µM | AID 570, 2006;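 active = inhibition above the mean of compound-free control plate wells plus 3 SD, cut at about 14% in these data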
D1 allo mod – D1 CRE-luciferase signal change, two-sided – cell-based, HEK293 D1, dopamine EC30, D1 allosteric modulator project, primary screen. D(1A) dopamine receptor (Homo sapiens), P21728. dopamine EC30 potentiation; actives deviate in either direction. B-score at 10 µM. 58,000 tested, 5.9% active;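 active = luminescence count or its row- and column-corrected plate score outside the 99.7% band of the plate's sample wells, on either side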
Target sequence (P21728 whole entry, looked up): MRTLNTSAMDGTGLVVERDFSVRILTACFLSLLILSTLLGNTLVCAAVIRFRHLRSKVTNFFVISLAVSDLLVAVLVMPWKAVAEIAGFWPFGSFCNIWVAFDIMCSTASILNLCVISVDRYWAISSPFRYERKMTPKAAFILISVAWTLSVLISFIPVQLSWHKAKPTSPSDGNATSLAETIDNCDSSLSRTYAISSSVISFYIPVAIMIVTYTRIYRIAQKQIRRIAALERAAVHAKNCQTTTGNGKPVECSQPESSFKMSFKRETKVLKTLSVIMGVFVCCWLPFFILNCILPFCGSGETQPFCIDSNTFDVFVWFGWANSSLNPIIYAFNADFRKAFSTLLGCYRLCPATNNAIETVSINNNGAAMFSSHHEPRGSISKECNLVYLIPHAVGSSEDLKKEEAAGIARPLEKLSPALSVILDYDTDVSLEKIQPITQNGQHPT
D1 mod confirm – D1 receptor positive allosteric modulators, retest, confirmation, cell-based, HEK293 D1, CRE-luciferase, duplicate | dopamine EC30 potentiation; active compounds read high | shares compounds with D1 allo mod | luminescence at 10 µM | 2,200 tested, 88% active;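 active = luminescence in either of two replicates above the same-plate mean plus 3 SD of the low-dose dopamine control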
D1 no dopamine – D1 receptor agonism without dopamine, confirmation, mechanism study for D1 allosteric modulator project, cell-based, HEK293 D1, CRE-luciferase, secondary assay 1 | shares compounds with D1 allo mod | luminescence, no dopamine; active compounds read high | luminescence at 10 µM | 1,900 tested, 0.8% active | AID 646, 2007; in the data active = luminescence above about 3900
Isoprot counter – alters isoproterenol CRE-luciferase response in HEK293 cells; shares compounds with D1 allo mod; HEK293 D1 CRE-luciferase, isoproterenol EC30 counter-screen; active compounds read high; luminescence at 10 µM; 2,200 tested, 63% active;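 active = luminescence in either replicate above plate mean of wells with a partly effective reference agonist dose plus 3 SD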;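 note: isoproterenol raises cAMP through native beta-adrenoceptor Gs so signal bypasses D1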
Numbers stand for hits; - = inactive; . = no result shown. Many of the other results were omitted from the sample, so hits are more common in it than they were.

SMILES	Calb biofilm kill	DAT uptake mod	AP ELISA ortho	MMP-13 inhibitor	D1 allo mod	D1 mod confirm	D1 no dopamine	Isoprot counter
CCOC(=O)c1sc(N(Cc2ccccc2)C(=O)CSc2nnc(C3CC3)n2N)nc1C	-	-	.	-	6.16	18736	-	4272
CC(Oc1ccc(Cl)cc1Cl)C(=O)NCc1ccncc1 (stereo unspecified)	-	-	-	-	6.7	14184	-	3668
Cc1nnc2c3ccccc3c(-c3cccc4ccccc34)nn12	.	-	.	.	.	.	.	.
CCn1c(=O)c2c(n3cnnc13)-c1ccccc1CC21CCCCC1	-	-	-	-	26	16572	-	4360
O=C(NCc1ccco1)C1(c2ccc(Br)cc2)CCCC1	-	-	.	.	.	.	.	.
COc1ccc(CCNc2oc(-c3ccccc3OC)nc2C#N)cc1	-	-	-	-	-	.	.	.
COC(=O)c1ccccc1NC(NC(=O)c1ccco1)C(=O)c1ccccc1 (stereo unspecified)	-	-	-	-	.	.	.	.
Clc1ccc(Cn2ncc3c(N4CCCC4)ncnc32)cc1	-	-	-	-	4.7	13228	-	5324
COc1ccc(Nc2ncc3c(n2)CC(c2ccc(OC)cc2)CC3=O)cc1 (stereo unspecified)	-	-	-	-	7.5	11768	-	4256
CCO[C@H]1OC(C(=O)NCc2ccccc2)=C[C@@H](C(C)(C)C)[C@@H]1CCCO	.	-	.	.	.	.	.	.
Cn1c(SCC(N)=O)nnc1C1CCN(C(=O)NC2CCCCC2)CC1	-	-	-	-	-	.	.	.
CCc1nc(SCCO)c2oc3ccccc3c2n1	-	-	-	-	10	17028	.	4752
COCOc1ccc(-c2oc3c(C/C=C(\C)CCC=C(C)C)ccc(O)c3c(=O)c2OCOC)c(OCOC)c1	.	-	.	.	.	.	.	.
COc1ccc(Cn2c(N)c(C#N)c3nc4ccccc4nc32)cc1OC	-	-	-	-	5.1	11232	-	3512
C/C=C/Cn1c(N(C)Cc2ccccc2)nc2c1c(=O)[nH]c(=O)n2C	-	-	-	-	7.3	21832	-	10060
CC12CC(c3ccccc3O1)N(C(=O)c1ccco1)C(=S)N2c1ccc(F)cc1 (stereo unspecified)	-	-	.	.	.	.	.	.
COc1ccc(-c2cc(C(F)(F)F)n3nc(C(=O)N4CCCCC4)cc3n2)cc1	.	-	-	.	5.7	8620	-	-
Nc1nc(N2CCCCC2)nc(N(c2ccccc2)c2ccccc2)n1	-	-	-	-	-	.	.	.
c1ccc(-c2nnc3ccc(N4CCC5(CC4)OCCO5)nn23)cc1	-	-	-	-	21	16736	-	5316
CCOC(=O)c1c(N)nn(C(=O)C(C)C)c1-c1ccccc1	-	-	-	-	6.8	18276	-	4740
CCCSc1nc2c(cnn2-c2ccc(F)cc2)c(=O)[nH]1	.	-	-	-	.	.	.	.
CCn1c(=N)c(C(=O)NC)cc2c(=O)n3cccc(C)c3nc21	-	.	-	-	-	.	.	.
c1nc(N2CCOCC2)c2sc3nc(N4CCOCC4)c4c(c3c2n1)CCCC4	-	.	.	-	-	.	.	.
Cc1nn(CC(=O)NCc2cccnc2)c(=O)c2ccccc12	-	-	-	-	-	.	.	.
Cc1cc(O)c(/C=N/Nc2ccccc2)c(=O)o1	.	-	.	.	.	.	.	.
SMILES	Calb biofilm kill	DAT uptake mod	AP ELISA ortho	MMP-13 inhibitor	D1 allo mod	D1 mod confirm	D1 no dopamine	Isoprot counter
CCOC(=O)CNC(=O)CSc1nc2cccnc2n1Cc1ccccc1	-	-	-	-	-	.	.	.
c1cncc(-c2nnc(-c3cccs3)o2)c1	-	-	-	-	-	.	.	.
Clc1ccc(Cn2ncc3c(N4CCCCC4)ncnc32)cc1	-	-	-	-	-	.	.	.
COc1cccc(/C=N/n2c(N)nc3ccccc32)c1OC	-	-	.	.	.	.	.	.
CCOc1ccc(-c2[nH]ncc2-c2ccc(OC)c(OC)c2)c(O)c1	-	-	-	-	5.2	13188	-	3552
CCCCOc1ccc(C(=O)Nc2cccc(C)n2)cc1	-	.	-	-	-	.	.	.
Nc1nc2n(n1)C(c1cccc(Br)c1)CC(c1ccccc1)N2 (stereo unspecified)	-	-	-	-	37	18056	-	4120
CCCn1c2ccccc2c2nc3ccccc3nc21	-	-	-	-	5.7	12892	-	3272
CCc1nc(N(CC)CC)c2oc3ccccc3c2n1	-	-	-	-	3.2	-	.	-
COc1ccc(-c2cc(N)n(S(=O)(=O)c3c(F)c(F)c(F)c(F)c3F)n2)cc1OC	-	-	-	-	4.9	11216	-	5304
Cc1cccc(Cn2c(N(C)Cc3ccccc3)nc3c2c(=O)[nH]c(=O)n3C)c1	-	-	-	-	8	19408	-	6232
O=C(Cc1ccccc1)NCC1COc2ccccc2O1 (stereo unspecified)	-	-	.	.	.	.	.	.
COc1ccc(Nc2ncnc3c2cnn3Cc2ccccc2)cc1OC	-	-	-	-	5.2	8056	-	4144
CCCc1cc(=O)[nH]c(NCc2ccc(Cl)cc2)n1	-	-	-	-	2.8	8064	-	-
Cc1cccc(C)c1NC(=S)N/N=C/c1ccc(OCCC(C)C)cc1	.	-	.	.	.	.	.	.
CCCC(=O)Nc1ccc(C(=O)NNC(=O)c2ccco2)cc1	.	-	.	.	.	.	.	.
COc1cc(-c2noc(CCCC(=O)NCc3ccccc3)n2)cc(OC)c1OC	-	-	.	.	.	.	.	.
CC(C)OC(=O)CSc1nc2cccnc2n1C1CCCCC1	-	-	-	-	22	27160	-	4904
COc1ccc(-c2nn(-c3ccccc3)cc2CO)cc1OC	-	-	-	-	6.7	13160	-	4152
N#Cc1ccccc1Cn1c(-c2cscn2)nc2ccccc21	-	-	-	-	13	15376	-	4728
Cc1ccc(S(=O)(=O)NCCOc2nc(N3CCOCC3)nc(N3CCOCC3)n2)cc1	-	-	.	.	.	.	.	.
CCCOC(=O)c1ccc(OCC(O)CN2C(=O)NC(C)(C)C2=O)cc1 (stereo unspecified)	-	-	-	-	.	.	.	.
Cc1ccc(Cn2c(Sc3nnc(C)s3)nc3c2c(=O)[nH]c(=O)n3C)cc1	-	-	-	-	-	.	.	.
CCCNC(=O)c1ccc2c(=O)n3c(-c4ccc(C)cc4)csc3nc2c1	.	-	.	.	.	.	.	.
CC(C)c1[nH]c(=O)c(C#N)c2c1COC(C)(C)C2	-	-	.	.	.	.	.	.
COc1ccc(Nc2nc(N)nc(SCc3nnc(C)s3)n2)cc1	-	-	-	-	5.7	8828	-	3464
CCCOC(=O)NC(CC)COC(=O)Nc1cccc(C)c1C (stereo unspecified)	.	-	-	-	8.2	-	-	-
